Screening data from PubChem.
TDP2 absorb = blocks human TDP2 phosphodiesterase activity | inhibition, % at 12.8 µM | recombinant TDP2, T5PNP hydrolysis, p-nitrophenol absorbance 415 nm | 370,000 compounds, 0.34% hits;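 active = inhibition above the mean of all tested compounds plus 3 SD, set per campaign, cut at about 25% in these data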
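System – recombinant human TDP2 · Quantity – TDP2 enzyme at 120 nM final · Doses – single concentration, 12.8 µM nominal, with 1% DMSO · Incubation – 2 h at 37 °C · Measured by – epi absorbance of p-nitrophenol freed from T5PNP by hydrolysis · Read-out – % inhibition relative to enzyme-containing and enzyme-free wells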
SIAE inh = human SIAE inhibition, primary screen | Q9HAT2 | SIAE FP-Rh probe binding, fluorescence polarization | inhibition, % at 9.66 µM | 370,000 compounds, 0.69% hits | AID 1053197;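 active = inhibition above a cutoff: mean of compounds within the control limits plus 3 SD of those, cut at about 17% in these data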
PRMT1 inh = PRMT1 (human) inhibition, primary screen; Q99873; recombinant PRMT1, activity-based probe fluorescence polarization; inhibition, % at 2.79 µM; 370,000 compounds, 1.3% hits; AID 652257;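 active = inhibition above about 21% made by adding two undisclosed values, limit read from the data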
UHRF1 MBD2 ctr = UHRF1 methyl-DNA binding inhibition; Q96T88; UHRF1 binding to methylated oligo, TR-FRET; inhibition, % at 4.4 µM; 370,000 compounds, 0.75% hits; AID 687016;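 note: UHRF1 SRA domain binding a hemimethylated CpG hairpin DNA probe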
LEDGF integ inh = blocks HIV-1 LEDGF/p75-dependent DNA integration | TR-FRET IN-LEDGF/p75 DNA integration, Eu/Cy5 | inhibition, % at 3.7 µM | 370,000 compounds, 0.64% hits | AID 743269;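 active = inhibition above the screen-wide mean plus 3 SD, cut at about 13% in these data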;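 note: signal is the Cy5 over europium emission ratio at 671 and 618 nm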
MBD2 inh = MBD2-methylated oligo binding inhibition; inhibition, % at 4.4 µM; TR-FRET, MBD2 binding to methylated oligonucleotide; Q9UBB5; AID 686964; 370,000 compounds, 0.31% hits; in the data active = inhibition above about 13%
Target sequence (Q9UBB5 whole entry, looked up): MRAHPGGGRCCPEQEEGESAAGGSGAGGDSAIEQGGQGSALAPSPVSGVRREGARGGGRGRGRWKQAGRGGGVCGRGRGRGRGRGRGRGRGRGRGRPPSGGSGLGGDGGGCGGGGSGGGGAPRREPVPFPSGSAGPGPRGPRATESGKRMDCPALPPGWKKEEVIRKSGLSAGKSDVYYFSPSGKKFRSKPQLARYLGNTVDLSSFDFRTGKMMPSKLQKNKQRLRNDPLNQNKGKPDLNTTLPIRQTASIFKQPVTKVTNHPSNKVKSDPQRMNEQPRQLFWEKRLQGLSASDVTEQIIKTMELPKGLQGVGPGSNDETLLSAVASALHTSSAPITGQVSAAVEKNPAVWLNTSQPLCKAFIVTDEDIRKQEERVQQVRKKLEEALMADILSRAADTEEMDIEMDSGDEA
UHRF1 DNA bind = counter-screen for MBD2 inhibitors: human UHRF1 methylated DNA binding inhibitors; shares compounds with MBD2 inh; UHRF1 binding to methylated oligonucleotide, TR-FRET; inhibition, % at 4.4 µM; 1,000 compounds, 25% hits;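 note: UHRF1 SRA domain binding a labeled hemimethylated CpG hairpin DNA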
MBD2 DBD conf = MBD2-DBD methyl-DNA binding inhibition, TR-FRET confirmation. 1,000 compounds, 26% hits. inhibition, % at 4.4 µM. TR-FRET MBD2-DBD binding to methylated oligonucleotide. shares compounds with MBD2 inh; in the data active = inhibition above about 14%
Each line names hits and unclear results; the compound was inactive in the other large screens (follow-up assays come after a bar, where shown). Compounds with a hit are over-represented: about 3.3% of the library has one in this group of screens. Cut-off read from the data, not from the text of the source, unless noted: active = inhibition above about 21%; inactive = the rest.

CCN(CC)CCC(=O)Nc1cccc2c1C(=O)c1ccccc1C2=O	MBD2 inh 27 | UHRF1 DNA bind inactive | MBD2 DBD conf 38
CCCc1nc2ccc(Cl)cn2c1Cc1ccccc1	UHRF1 MBD2 ctr 23.2, MBD2 inh 18.2 | UHRF1 DNA bind inactive | MBD2 DBD conf inactive
Cc1ccc(CNC[C@@]23CO[C@H](c4ccc(Cl)cc4)N2[C@@H](c2ccc(Cl)cc2)SC3)o1	none
Cc1cc(Br)ccc1NC(=O)CNC(=O)c1cnn(C)c1	MBD2 inh 18 | UHRF1 DNA bind inactive | MBD2 DBD conf inactive
CCOc1ccc(-c2c(=O)n(OCc3ccccn3)c3ccccc3[n+]2[O-])cc1	none
COC(=O)c1cc(-c2cc(Cl)ccc2OC)c(=O)n2c1CCC2	none
COc1ccc(-c2nc3c4ccccc4ccn3c2Cc2cccc(F)c2)cc1OC	MBD2 inh 15 | UHRF1 DNA bind inactive | MBD2 DBD conf inactive
O=C(COC(=O)CNC(=O)c1ccc(Cl)cc1)Nc1ccc(Cl)cc1C(F)(F)F	MBD2 inh 61.3 | UHRF1 DNA bind inactive | MBD2 DBD conf inactive
COc1cc(CNCc2ccc(OC)cc2OC)cc(OC)c1	none
Nc1nc2c(F)cccc2s1	none
C=CCN(CC=C)Cc1c(O)ccc2c1oc(=O)c1ccccc12	MBD2 inh 13 | UHRF1 DNA bind inactive | MBD2 DBD conf inactive
O=[N+]([O-])c1cc(Br)c(Nc2ccccc2)c([N+](=O)[O-])c1	none
Cc1ccc(C(=O)NC2CCS(=O)(=O)C2)cc1S(=O)(=O)N1CCCC1 (stereo not drawn)	MBD2 inh 17.0 | UHRF1 DNA bind inactive | MBD2 DBD conf inactive
CCC[C@H]1[C@@H](NC(=O)c2ccc(C)cc2)CC[C@@]23CCCN2C(=O)CCC[C@@H]13	none
O=C(O)c1ccc(N2C(=O)CC(N3CCN(c4ccc(Cl)cc4)CC3)C2=O)cc1 (stereo not drawn)	none
CCC(=O)Nc1ccc(C(=O)COC(=O)c2nc3nccc(C)n3n2)cc1	UHRF1 MBD2 ctr 55, MBD2 inh 34 | UHRF1 DNA bind 31 | MBD2 DBD conf 30
Clc1cccc(CNc2ccn3nc(-c4cccs4)cc3n2)c1	none
CC(=O)Nc1ccc2nc(C)n(Cc3ccc(Cl)cc3)c(=O)c2c1	UHRF1 MBD2 ctr 23, MBD2 inh 15 | UHRF1 DNA bind inactive | MBD2 DBD conf inactive
N#Cc1ccc(CSc2nnc(NC(=O)C3CCCO3)s2)cc1 (stereo not drawn)	UHRF1 MBD2 ctr 24, MBD2 inh 17 | UHRF1 DNA bind inactive | MBD2 DBD conf inactive
CC1(C)CC(=O)C=C(Nc2ccccc2NC(=O)c2cc(F)cc(F)c2)C1	none
O=c1oc(-c2ccccc2)nc2sc3c(c12)CCC3	UHRF1 MBD2 ctr 46, MBD2 inh 18 | UHRF1 DNA bind 26 | MBD2 DBD conf 15
COc1cccc(-c2nc(NC(C)(C)C)c3ccccc3n2)c1O	none
COc1ccc(N2CCN(CCNS(=O)(=O)c3ccccc3[N+](=O)[O-])CC2)cc1	none
COc1ccc(CN2CC(C(=O)NCCCN3CCCCCC3)CC2=O)cc1 (stereo not drawn)	none
Cc1cccc(C(=O)Oc2ccc(/C=N/NC(=O)c3ccccc3O)cc2)c1	none
CC1(C(=O)Nc2ccc3c(c2)OCO3)CCN1C(=O)CCC1CCCC1 (stereo not drawn)	MBD2 inh 20 | UHRF1 DNA bind inactive | MBD2 DBD conf inactive
O=C(NC(=S)Nc1ccccc1N1CCOCC1)c1sc2ccccc2c1Cl	none
COc1cc(/C=C(\C#N)C(=O)NCC2CCCO2)c([N+](=O)[O-])cc1OC (stereo not drawn)	UHRF1 MBD2 ctr 21, MBD2 inh 14 | UHRF1 DNA bind inactive | MBD2 DBD conf inactive
NC(=O)C1=C[C@@H](c2csc3ccccc23)C[C@@H](OCCCCO)O1	MBD2 inh 14.8 | UHRF1 DNA bind inactive | MBD2 DBD conf inactive
COc1cccc(-c2oc3c(c2-c2ccc(Br)nc2)C(O)CCC3)c1 (stereo not drawn)	MBD2 inh 13 | UHRF1 DNA bind 22 | MBD2 DBD conf 28
CN(C)c1ncnc2c1NC1=C(S2)C(=NCCCC(=O)O)CC(C)(C)C1	none
O=C(Nc1ccc(-c2nc3ccccc3[nH]2)cc1)c1ccc2c(c1)OCO2	MBD2 inh 14 | UHRF1 DNA bind inactive | MBD2 DBD conf inactive
Cc1c(Nc2c3ccccc3nc3ccccc23)c(=O)n(-c2ccccc2)n1C	MBD2 inh 24 | UHRF1 DNA bind inactive | MBD2 DBD conf inactive
COc1ccccc1CNC(=O)C[C@H]1CC[C@H]2[C@H](COc3ccc(NS(=O)(=O)c4ccc(C)cc4)cc3C(=O)N2C)O1	MBD2 inh 18 | UHRF1 DNA bind inactive | MBD2 DBD conf inactive
CCOc1ccc(NC(=O)CN2CCCC2c2cccs2)cc1S(=O)(=O)N1CCCC1 (stereo not drawn)	MBD2 inh 41.8 | UHRF1 DNA bind inactive | MBD2 DBD conf inactive
CCOC(=O)c1c(NC(=O)c2ccc(S(=O)(=O)N3CCOCC3)cc2)sc2c1CCN(C(C)C)C2	UHRF1 MBD2 ctr 25, MBD2 inh 20 | UHRF1 DNA bind 34 | MBD2 DBD conf 27
CN1CC=C(c2ccccc2)N(c2ccccc2)C1=O	none
COc1ccc(N2CCN(C(=O)CNC(=O)Cn3cnc4sc(C)c(C)c4c3=O)CC2)cc1	MBD2 inh 86 | UHRF1 DNA bind inactive | MBD2 DBD conf inactive
CCOc1ccc(C(N)=O)cc1OC	none
COc1ccc(OCc2nn3c(-c4ccccn4)nnc3s2)cc1	MBD2 inh 22 | UHRF1 DNA bind inactive | MBD2 DBD conf inactive
O=C(Cn1cc(COc2ccccc2C(F)(F)F)nn1)c1ccc(O)cc1	UHRF1 MBD2 ctr 22, MBD2 inh 15 | UHRF1 DNA bind inactive | MBD2 DBD conf inactive
O=C1CSc2ccc(C(=O)N3CCCC(C(=O)N4CCCC4)C3)cc2N1 (stereo not drawn)	none
